KCNQ1 act: human KCNQ1 channel potentiation or activation. B-score at 10 µM. 0.35% of 310,000 active. P51787. CHO-K1 KCNQ1, thallium flux FluxOR fluorescence; active compounds read high;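 active = fluorescence ratio B-score, a plate-corrected score, at least three library SD, with initial intensity B-score within 5 SD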
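System: CHO-K1 cells stably expressing KCNQ1 / Medium: assay buffer for compound exposure, DMSO matched across wells / Reagent: thallium- and potassium-containing depolarizing buffer / Compound: one concentration, matched DMSO / Incubation: 20 min compound pretreatment at room temperature / Measured by: kinetic FluxOR fluorescence, 10 s baseline plus 110 s post-stimulus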
KCNQ1 block: inhibitors of human KCNQ1 potassium channel; P51787; CHO-K1 KCNQ1, FluxOR thallium flux fluorescence; active compounds read high; B-score at 10 µM; 1.3% of 310,000 active;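 active = compounds whose thallium flux B-score, printed positive for inhibition, exceeds three library SD while starting fluorescence stays within three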;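 also: channel opened by potassium depolarization with thallium stimulus after 20 min compound exposure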
hERG protect: compounds protecting human hERG from proarrhythmic drug block. Q12809. CHO-hERG, FluxOR thallium flux, dofetilide IC70 present. activation (rescue from dofetilide block), less the hit threshold, % at 10 µM. 0.51% of 310,000 active. AID 1511;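 active = activation above the mean of controls blocked by dofetilide plus 5 SD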;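 also: thallium influx through hERG after potassium depolarization seen as dye fluorescence rise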
KCNK3 block: human KCNK3 channel inhibition, primary screen; CHO-KCNK3 thallium flux, FluxOR fluorescence; active compounds read low; B-score at 10 µM; 0.84% of 340,000 active; AID 602410;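 active = B-score under library mean minus 4 SD, starting fluorescence ratio at most library mean plus 5 SD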;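 also: more negative B-score means stronger inhibition of thallium flux through KCNK3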
Target sequence (O14649 whole entry, looked up): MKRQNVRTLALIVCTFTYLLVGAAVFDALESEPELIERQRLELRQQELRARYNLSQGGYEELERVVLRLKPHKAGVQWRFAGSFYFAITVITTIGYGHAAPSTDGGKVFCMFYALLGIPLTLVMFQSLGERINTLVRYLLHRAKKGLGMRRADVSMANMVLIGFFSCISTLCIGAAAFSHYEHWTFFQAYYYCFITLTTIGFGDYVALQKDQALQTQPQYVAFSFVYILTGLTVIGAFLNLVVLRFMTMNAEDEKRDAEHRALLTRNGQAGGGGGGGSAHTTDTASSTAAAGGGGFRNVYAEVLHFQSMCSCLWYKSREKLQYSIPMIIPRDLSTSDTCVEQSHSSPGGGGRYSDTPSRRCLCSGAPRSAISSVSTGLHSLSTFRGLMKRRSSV
KCNK9 block: inhibitors of human KCNK9 two-pore domain potassium channel. B-score at 10 µM. 1.2% of 310,000 active. HEK293 KCNK9, FluxOR thallium flux fluorescence; active compounds read low;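 active = ratio B-score over 3 SD below the library mean, with starting fluorescence within 5 SD of its mean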;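 also: negative B-score means less thallium flux so channel inhibition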
KCNQ1 inh valid: confirmation of human KCNQ1 potassium channel inhibitors. shares compounds with KCNQ1 block. 93% of 1,600 active. KCNQ1 cell line, FluxOR thallium flux fluorescence. inhibition, % at 10 µM;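 active = primary screen active, with duplicate mean exceeding buffer control mean plus 3 SD of buffer wells, cut at about 28% in these data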;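 also: 0% = buffer control ratio and 100% = XE991 inhibitor control ratio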
CHO KCNQ1 ctr: counter-screen for KCNQ1 inhibitors: effect in parental CHO cells. parental CHO-K1, FluxOR thallium flux fluorescence ratio; active compounds read low; zero means no signal rise above baseline. 21% of 1,600 active. shares compounds with KCNQ1 block. fluorescence ratio (Tl flux) at 10 µM;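 active = mean of duplicate thallium-flux fluorescence ratios in parental host cells more than 5 SD below the buffer control mean, cut at about 0.38 in these data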;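 also: ratio is peak minus minimum fluorescence divided by baseline fluorescence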
KCNQ1 APC inh: confirmation of human KCNQ1 potassium channel inhibitors by electrophysiology; shares compounds with KCNQ1 block; KCNQ1-CHO cells, automated patch clamp current; AID 624120; calls only at 10 µM; 20% of 490 active;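 active = KCNQ1 current drop exceeding 3 SD of negative control wells, seen in both duplicate runs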;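 also: steady state current during a 2 s step from -80 to +40 mV; negative values mean current inhibition and positive values mean potentiation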
KCNQ2 spec: selectivity of KCNQ1 inhibitors: inhibition of rat KCNQ2 channel | inhibition, % at 10 µM | KCNQ2 cells, FluxOR thallium flux fluorescence | 71% of 1,600 active | shares compounds with KCNQ1 block;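 active = mean percent inhibition of the KCNQ2 thallium signal more than 5 SD above the buffer-only control wells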;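 also: KCNQ2 expressed in CHO cells; 0% = buffer control wells and 100% = XE-991 inhibitor control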
KCNQ1 KCNE1 spec: selectivity of KCNQ1 inhibitors: inhibition of human KCNQ1/KCNE1 channel. shares compounds with KCNQ1 block. KCNQ1/KCNE1 cells, FluxOR thallium flux fluorescence. inhibition, % at 10 µM. 77% of 1,600 active;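 active = mean percent inhibition of duplicate wells above the buffer-only control mean plus 3 SD of those controls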;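 also: 0% = buffer only wells and 100% = XE-991 inhibitor control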
Active calls of the source: *; i = inactive; . = no result given; + = active, no number. Shown are actives, neighbours in structure and some others; about 3.1% of the full set was active somewhere.

SMILES	KCNQ1 act	KCNQ1 block	hERG protect	KCNK3 block	KCNK9 block	KCNQ1 inh valid	CHO KCNQ1 ctr	KCNQ2 spec	KCNQ1 KCNE1 spec	others
COCCN(C(=O)CSc1nc2ccccc2c(=O)n1CCOC)c1c(N)n(Cc2ccccc2)c(=O)[nH]c1=O	i	i	-4.7	i	i	.	.	.	.
Cc1ccccc1S(=O)(=O)Nc1nc2ccccc2nc1N1CCc2ccccc2C1	i	7*	-17.7	i	i	84.5*	0.389	92.3%*	121.5%*
O=C(Nc1ccc(-c2cccc(F)c2)cc1)C1CCCN(Cc2ccccn2)C1 (stereo not given)	i	6*	-23.2	i	i	44.0*	0.4	85.7%*	64.0%*
COc1cc(/C=C/C(=O)NCC2CCCCC2)cc(OC)c1OC	i	i	-4.3	i	i	.	.	.	.
Cn1cc(Cl)c(C(=O)OCC(=O)Nc2cccc(Cl)c2)n1	i	i	-7.1	i	i	.	.	.	.
O=C(NCCCN1CCOCC1)C1CCN(S(=O)(=O)c2ccccc2)CC1	i	i	-13.8	i	i	.	.	.	.
Cc1cc(NC(=O)CSc2nnc(N)s2)c([N+](=O)[O-])cc1C	i	i	-12.8	i	i	.	.	.	.
O=C(CNC(c1ccccc1)c1ccccc1)Nc1ccccc1F	i	i	-9.6	i	i	.	.	.	.
CN1/C(=C\C(=O)Nc2ccc(Cl)cc2)C(C)(C)c2ccccc21	i	10*	-24.0	i	-7.15*	99.0*	0.487	116.0%*	47.5%*	KCNQ1 APC inh=i
O=C1c2ccc(Br)cc2C(=O)N1c1ccc(Cc2ccncc2)cc1	i	15*	-9.9	i	i	140.0*	0.497	99.3%*	127.5%*	KCNQ1 APC inh=i
Cc1ccc(CN=C(Nc2ccccc2)NC2CCCCC2)cc1	i	9*	-4.4	i	i	67.5*	0.529	i	41.0%*
O=C(Nc1ccc(Br)c(C(F)(F)F)c1)c1ccccc1	i	6*	-14.2	i	-7.74*	125.0*	0.396	136.7%*	109.5%*	KCNQ1 APC inh=i
COc1ccc(OC)c(NC(=O)CCCN2C(=S)NC(C)(C)CC2C)c1 (stereo not given)	i	i	-2.4	i	i	.	.	.	.
O=C(c1cccc(NS(=O)(=O)c2ccc(F)c(F)c2)c1)N1CCN(C(c2ccccc2)c2ccccc2)CC1	i	11*	-14.7	i	i	131.0*	0.405	109.3%*	155.0%*	KCNQ1 APC inh=i
COC(=O)c1ccccc1N/C=C1\CCc2c(c(C)nn2-c2ccccn2)C1=O	i	6*	-14.7	i	i	95.5*	0.506	96.7%*	141.0%*	KCNQ1 APC inh=i
Cc1cccc(NC(=O)COc2ccccc2C(=O)NC(C)c2ccccc2)c1 (stereo not given)	i	7*	-7.5	i	i	130.5*	0.396	i	190.5%*
COc1cc(C(C(=O)NC(C)(C)C)N(C(=O)CNC(=O)c2cccs2)c2cccnc2)cc(OC)c1OC (stereo not given)	i	i	-1.9	i	i	.	.	.	.
O=S(=O)(NCc1cc(-c2ccccc2Cl)no1)c1ccc(Cl)cc1	i	i	-24.5	i	i	.	.	.	.
CCCc1ccc(C(C)NC(=S)NC2CCCCC2)cc1 (stereo not given)	i	6*	-3.1	i	i	46.0*	0.733	i	i
O=C1CCN(Cc2ccccc2)CCN1CCOc1ccccc1	i	6*	-4.2	i	i	0.0	0.508	i	i
Cc1ccc2[nH]c3c(NCc4ccco4)ncnc3c2c1	i	9*	-20.0	i	i	102.5*	0.45	70.3%*	39.0%*	KCNQ1 APC inh=i
S=C(NCc1ccc(Cl)cc1)Nc1ccncc1	i	11*	-21.1	i	i	144.5*	0.441	98.3%*	136.0%*	KCNQ1 APC inh=+
O=C(NNCc1ccccc1)c1ccccn1	.	.	.	i	.	.	.	.	.
COc1ccccc1CN1CCc2c([nH]c3ccccc23)C1	i	i	-6.6	i	i	.	.	.	.
COc1ccc(NC(=O)COc2cccc3c2CCN(Cc2cccnc2)C3=O)c(OC)c1	i	i	-7.7	i	i	.	.	.	.
SMILES	KCNQ1 act	KCNQ1 block	hERG protect	KCNK3 block	KCNK9 block	KCNQ1 inh valid	CHO KCNQ1 ctr	KCNQ2 spec	KCNQ1 KCNE1 spec	others
COC(=O)c1[nH]c2cc(C)ccc2c1NC(=O)CN1CCCc2ccccc21	i	8*	-12.3	i	i	71.5*	0.439	93.3%*	81.5%*
COCc1nnc(NC(=O)C2CCN(C(=O)c3ccco3)CC2)s1	i	i	-3.0	i	i	.	.	.	.
COc1cc(C(=O)NCCCCc2ccccc2)cc(OC)c1OC	i	i	-4.9	i	i	.	.	.	.
O=C(/C=C/c1ccccc1)NC(NC(=S)Nc1cccc(Cl)c1)C(Cl)(Cl)Cl (stereo not given)	i	i	-12.3	i	i	.	.	.	.
CCOC(=O)C1=CN(CC)CCC1=O	.	.	.	i	.	.	.	.	.
COc1ccc(Nc2cc(C)nc(NCc3ccccc3)n2)cc1	i	8*	-28.0	i	i	124.0*	0.373*	89.0%*	97.5%*
CCCC(=O)Nc1cc(C(=O)O)ccc1Sc1ccccc1	i	i	-13.7	i	i	.	.	.	.
Cc1nc(NC(=O)CC(C)C)sc1-c1csc(Nc2ccc(Cl)cc2Cl)n1	i	i	-14.0	i	i	.	.	.	.
CC(=O)Nc1ccc(S(=O)(=O)N(C#N)c2nc(C)cc(C)n2)cc1	i	i	-3.0	i	i	.	.	.	.
O=C(c1ccncc1)N1N=C(c2ccc(Br)cc2)CC1c1ccccc1O (stereo not given)	i	i	-4.9	i	i	.	.	.	.
O=C(COc1cccc(C(F)(F)F)c1)Nc1ccc(S(=O)(=O)N2CCCCC2)cc1	i	8*	-6.6	i	i	107.0*	0.504	98.7%*	67.0%*	KCNQ1 APC inh=i
CCN(CC)S(=O)(=O)c1cc(C)ccc1NC(=S)Nc1cccnc1	i	10*	-12.7	i	i	68.5*	0.488	61.3%*	47.5%*
O=C(CCC1CCCCC1)Nc1nnc(C(F)(F)F)s1	i	6*	-0.1	i	i	63.5*	0.539	i	33.5%*
Cc1ccc(C)c(S(=O)(=O)C(C#N)c2nc3ccccc3nc2N2CCOCC2)c1 (stereo not given)	i	i	-5.6	i	i	.	.	.	.

Compound activity from PubChem.
